Laboratory results published in ChEMBL document CHEMBL1123370, “Design and synthesis of conformationally constrained somatostatin analogues with high potency and specificity for mu opioid receptors” (J Med Chem, 1986).

Columns and labels:
[1] = target: Delta-type opioid receptor (Rattus norvegicus, UniProt P33533); test: Inhibition of [3H]-DPDPE binding to Opioid receptor delta 1 of rat brain membranes; type: cell membranes, Membrane
Procedure, shortened: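 Rat brain membranes were prepared as a sucrose homogenate, spun at 1000g, and washed twice in 50 mM Tris-HCl pH 7.4 with 5 mM MgCl2, BSA 2 mg/mL and bacitracin 20 µg/mL. They were incubated with [3H]DPDPE and at least 10 freshly prepared peptide concentrations for 180 min at 25 °C. Bound ligand was separated by rapid filtration on PEI-pretreated GF/B filters.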

Rattus norvegicus = species: Rattus norvegicus; test: Compound was evaluated for the inhibition of binding of [125I]CGP23996 to rat brain membranes; design: species or system Membrane
Procedure, shortened: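 Whole brains from adult Sprague-Dawley rats (150–200 g) were homogenized 10% w/v in 0.32 M sucrose, spun at 1000g for 10 min, and resuspended in 50 mM Tris-HCl pH 7.4 with 5 mM MgCl2, BSA 2 mg/mL and bacitracin 20 µg/mL (done twice). Membranes were incubated with 0.2 nM [125I]CGP23,996 and ≥10 analogue concentrations for 120 min at 25 °C. Filtration was through 0.1% PEI-treated GF/B filters.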

Mu-type opioid receptor = Mu-type opioid receptor (Rattus norvegicus, UniProt P33535); test: Inhibition of binding of [3H]-naloxone to Opioid receptor mu 1 of rat brain membranes; type: cell membranes, Membrane
Procedure, shortened: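 The [3H]naloxone (1 nM) displacement used washed Sprague-Dawley rat brain membranes in 50 mM Tris-HCl pH 7.4 containing MgCl2 5 mM, BSA and bacitracin. Incubation ran 120 min at 25 °C across ≥10 analogue concentrations. Binding was terminated by filtration through GF/B filters soaked in 0.1% polyethylenimine. IC50 is mean ± SD of at least three duplicate runs.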

[2] = target: Opioid receptors; mu & delta (Rattus norvegicus) (UniProt P33533+P33535); test: Ratio of receptor binding inhibitory concentrations against mu and delta opioid receptors from rat brain as IC50 (vs [3H]-DPDPE) / IC50 (vs [3H]naloxone)
Procedure, shortened: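 The ratio is IC50 against [3H]DPDPE (rat brain membranes, 180 min, 25 °C) divided by IC50 against 1 nM [3H]naloxone (120 min, 25 °C). Both assays used Tris-HCl pH 7.4 buffer with MgCl2, BSA and bacitracin, and filtration on PEI-treated GF/B filters.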

[3] = Ratio of receptor binding inhibitory concentrations against somatostatin receptors and mu opioid receptors from rat brain […] / IC50(vs [3H]naloxone)

Sequence of Opioid receptors; mu & delta (Rattus norvegicus) (P33533 whole entry, looked up): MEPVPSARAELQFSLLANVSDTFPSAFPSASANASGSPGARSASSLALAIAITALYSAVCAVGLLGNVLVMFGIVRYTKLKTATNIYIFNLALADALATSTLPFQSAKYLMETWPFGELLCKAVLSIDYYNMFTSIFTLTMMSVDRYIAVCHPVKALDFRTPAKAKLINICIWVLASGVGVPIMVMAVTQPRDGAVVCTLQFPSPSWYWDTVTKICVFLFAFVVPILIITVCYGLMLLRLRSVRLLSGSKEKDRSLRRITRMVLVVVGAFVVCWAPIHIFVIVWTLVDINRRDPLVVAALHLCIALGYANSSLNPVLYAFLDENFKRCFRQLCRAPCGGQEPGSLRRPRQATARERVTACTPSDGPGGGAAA
Sequence of Opioid receptors; mu & delta (Rattus norvegicus) (P33535 whole entry, looked up): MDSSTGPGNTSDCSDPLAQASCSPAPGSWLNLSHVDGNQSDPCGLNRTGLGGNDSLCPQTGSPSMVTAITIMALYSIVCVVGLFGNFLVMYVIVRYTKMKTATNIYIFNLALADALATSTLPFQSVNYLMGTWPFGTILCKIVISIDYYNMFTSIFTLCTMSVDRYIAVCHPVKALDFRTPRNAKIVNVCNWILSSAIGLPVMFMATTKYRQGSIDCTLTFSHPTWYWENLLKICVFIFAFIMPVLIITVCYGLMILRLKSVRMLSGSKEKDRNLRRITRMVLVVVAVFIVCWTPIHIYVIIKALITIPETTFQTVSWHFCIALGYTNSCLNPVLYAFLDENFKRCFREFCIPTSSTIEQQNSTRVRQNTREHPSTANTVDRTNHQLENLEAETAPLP
Sequence of Delta-type opioid receptor (P33533 whole entry): as the sequence (P33533 whole entry, looked up) above
Sequence of Mu-type opioid receptor (P33535 whole entry): as the sequence (P33535 whole entry, looked up) above

For `C[C@@H](O)[C@H](NC(=O)[C@H]1NC(=O)[C@H]([C@@H](C)O)NC(=O)[C@H](CCCCN)NC(=O)[C@@H](Cc2c[nH]c3ccccc23)NC(=O)[C@H](Cc2ccc(O)cc2)NC(=O)[C@@H](NC(=O)[C@H](N)Cc2ccccc2)CSSC1(C)C)C(N)=O`, the IC50 [1] was 8.4 µM, the IC50 (Rattus norvegicus) was 0.69 µM and the IC50 (Mu-type opioid receptor) was 3.7 nM.

For `C[C@@H](O)[C@H](NC(=O)[C@H]1NC(=O)CNC(=O)[C@H](CCCCN)NC(=O)[C@@H](Cc2c[nH]c3ccccc23)NC(=O)[C@H](Cc2ccc(O)cc2)NC(=O)[C@@H](NC(=O)[C@H](N)Cc2ccccc2)CSSC1(C)C)C(N)=O`, the IC50 [1] was 58 µM, the IC50 (Rattus norvegicus) was 13.3 µM and the IC50 (Mu-type opioid receptor) was 539 nM.

`CC(C)[C@H]1NC(=O)[C@H](CCCCN)NC(=O)[C@@H]([C@@H](C)O)NC(=O)[C@H](Cc2ccc(O)cc2)NC(=O)[C@@H](NC(=O)[C@H](N)Cc2ccccc2)CSSC(C)(C)[C@H](C(=O)N[C@H](C(N)=O)[C@@H](C)O)NC1=O` gave a Ratio [2] of 360.

Compound `CC(C)[C@@H]1NC(=O)[C@H](CCCCN)NC(=O)[C@@H](Cc2c[nH]c3ccccc23)NC(=O)[C@H](Cc2ccc(O)cc2)NC(=O)[C@@H](NC(=O)[C@H](N)Cc2ccccc2)CSSC(C)(C)[C@@H](C(=O)NC(C(N)=O)[C@@H](C)O)NC1=O` (stereo in doubt) has an IC50 [1] of 2 µM and an IC50 (Mu-type opioid receptor) of 5.5 nM.

With `C[C@@H](O)[C@H](NC(=O)[C@H]1NC(=O)[C@H]([C@@H](C)O)NC(=O)[C@H](CCCCN)NC(=O)[C@@H](Cc2c[nH]c3ccccc23)NC(=O)[C@H](Cc2ccc(O)cc2)NC(=O)[C@@H](NC(=O)[C@H](N)c2ccccc2)CSSC1(C)C)C(N)=O` the IC50 [1] was 2.8 µM, the IC50 (Rattus norvegicus) was 2.3 µM and the IC50 (Mu-type opioid receptor) was 350 nM.

In the case of `C[C@@H](O)[C@H](NC(=O)[C@@H]1NC(=O)[C@@H]([C@@H](C)O)NC(=O)[C@H](CCCCN)NC(=O)[C@H](Cc2c[nH]c3ccccc23)NC(=O)[C@H](Cc2ccc(O)cc2)NC(=O)[C@@H](NC(=O)[C@H](N)Cc2ccccc2)CSSC1(C)C)C(N)=O`, the Ratio [2] is reported as > 52 and the Ratio [3] is reported as 0.55.

For `CCCC[C@@H]1NC(=O)[C@@H](Cc2c[nH]c3ccccc23)NC(=O)[C@H](Cc2ccc(O)cc2)NC(=O)[C@@H](NC(=O)[C@H](N)Cc2ccccc2)CSSC(C)(C)[C@@H](C(=O)N[C@H](C(N)=O)[C@@H](C)O)NC(=O)[C@H]([C@@H](C)O)NC1=O`, the IC50 [1] was 5.6 µM and the IC50 (Mu-type opioid receptor) was 9.6 nM.

In the case of `C[C@@H](O)[C@H](NC(=O)[C@@H]1NC(=O)[C@@H]([C@@H](C)O)NC(=O)[C@H](CCCCN)NC(=O)[C@@H](Cc2c[nH]c3ccccc23)NC(=O)[C@H](Cc2ccc(O)cc2)NC(=O)[C@@H](NC(=O)[C@H](N)c2ccccc2)CSSC1(C)C)C(N)=O`, the Ratio [2] is reported as 8 and the Ratio [3] is reported as 6.6.

For `C[C@@H](O)[C@H](NC(=O)[C@@H]1NC(=O)[C@@H]([C@@H](C)O)NC(=O)[C@H](CCCN=C(N)N)NC(=O)[C@@H](Cc2c[nH]c3ccccc23)NC(=O)[C@H](Cc2ccc(O)cc2)NC(=O)[C@@H](NC(=O)[C@H](N)Cc2ccccc2)CSSC1(C)C)C(N)=O`, the Ratio [2] was 1300 and the Ratio [3] was 4090.

With `C[C@@H](O)[C@H](NC(=O)[C@H]1CSSC(C)(C)[C@H](NC(=O)[C@H](N)c2ccccc2)C(=O)N[C@@H](Cc2ccccc2)C(=O)N[C@H](Cc2c[nH]c3ccccc23)C(=O)N[C@@H](CCCCN)C(=O)N[C@H]([C@@H](C)O)C(=O)N1)C(=O)O` the Ratio [2] was 15 and the Ratio [3] was 0.45.

Compound `C[C@@H](O)[C@H](NC(=O)[C@@H]1CSSC(C)(C)[C@H](NC(=O)[C@H](N)c2ccccc2)C(=O)N[C@@H](Cc2ccccc2)C(=O)N[C@H](Cc2c[nH]c3ccccc23)C(=O)N[C@@H](CCCCN)C(=O)N[C@@H]([C@@H](C)O)C(=O)N1)C(=O)O` has an IC50 [1] of 32 µM, an IC50 (Rattus norvegicus) of 0.947 µM and an IC50 (Mu-type opioid receptor) of 2100 nM.

`C[C@@H](O)[C@H](NC(=O)[C@@H]1NC(=O)CNC(=O)[C@H](CCCCN)NC(=O)[C@@H](Cc2c[nH]c3ccccc23)NC(=O)[C@H](Cc2ccc(O)cc2)NC(=O)[C@@H](NC(=O)[C@H](N)Cc2ccccc2)CSSC1(C)C)C(N)=O` gave a Ratio [2] of 110 and a Ratio [3] of 25.

For `C[C@@H](O)[C@H](NC(=O)[C@H]1NC(=O)[C@H]([C@@H](C)O)NC(=O)[C@H](CCCCN)NC(=O)[C@H](Cc2c[nH]c3ccccc23)NC(=O)[C@H](Cc2ccc(O)cc2)NC(=O)[C@@H](NC(=O)[C@H](N)Cc2ccccc2)CSSC1(C)C)C(N)=O`, the IC50 [1] was > 70 µM, the IC50 (Rattus norvegicus) was 0.74 µM and the IC50 (Mu-type opioid receptor) was 1350 nM.

`C[C@@H](O)[C@H](NC(=O)[C@H]1CSSC[C@H](NC(=O)[C@H](N)Cc2ccc(O)cc2)C(=O)N[C@@H](Cc2ccc(O)cc2)C(=O)N[C@H](Cc2c[nH]c3ccccc23)C(=O)N[C@@H](CCCCN)C(=O)N[C@H]([C@@H](C)O)C(=O)N1)C(=O)O` showed a Ratio [2] of 3 and a Ratio [3] of 2.

Compound `CCCC[C@@H]1NC(=O)[C@@H](Cc2c[nH]c3ccccc23)NC(=O)[C@H](Cc2ccc(O)cc2)NC(=O)[C@@H](NC(=O)[C@H](N)Cc2ccccc2)CSSC(C)(C)[C@H](C(=O)N[C@H](C(N)=O)[C@@H](C)O)NC(=O)[C@@H]([C@@H](C)O)NC1=O` has a Ratio [2] of 580.

`C[C@@H](O)[C@H](NC(=O)[C@@H]1NC(=O)[C@@H]([C@@H](C)O)NC(=O)[C@H](CCCCN)NC(=O)[C@@H](Cc2c[nH]c3ccccc23)NC(=O)[C@H](Cc2ccc(O)cc2)NC(=O)[C@@H](NC(=O)[C@H](N)Cc2ccccc2)CSSC1(C)C)C(N)=O` showed a Ratio [2] of 2250 and a Ratio [3] of 187.

Work on `C[C@H](N)C(=O)NCC(=O)N[C@H]1CSSC[C@@H](C(=O)O)NC(=O)[C@H](CO)NC(=O)[C@H]([C@@H](C)O)NC(=O)[C@H](Cc2ccccc2)NC(=O)[C@H]([C@@H](C)O)NC(=O)[C@H](CCCCN)NC(=O)[C@H](Cc2c[nH]c3ccccc23)NC(=O)[C@H](Cc2ccccc2)NC(=O)[C@H](Cc2ccccc2)NC(=O)[C@H](CC(N)=O)NC(=O)[C@H](CCCCN)NC1=O` yielded a Ratio [3] of 0.0003.

In the case of `C[C@@H](O)[C@H](NC(=O)[C@H]1NC(=O)[C@H]([C@@H](C)O)NC(=O)[C@H](CCCN)NC(=O)[C@@H](Cc2c[nH]c3ccccc23)NC(=O)[C@H](Cc2ccc(O)cc2)NC(=O)[C@@H](NC(=O)[C@H](N)Cc2ccccc2)CSSC1(C)C)C(N)=O`, the IC50 [1] is reported as 13.5 µM and the IC50 (Rattus norvegicus) is reported as 24.3 µM.

In the case of `C[C@@H](O)[C@H](NC(=O)[C@H]1NC(=O)[C@H]([C@@H](C)O)NC(=O)[C@H](CCCN=C(N)N)NC(=O)[C@@H](Cc2c[nH]c3ccccc23)NC(=O)[C@H](Cc2ccc(O)cc2)NC(=O)[C@@H](NC(=O)[C@H](N)Cc2ccccc2)CSSC1(C)C)C(N)=O`, the IC50 [1] is reported as 4.5 µM, the IC50 (Rattus norvegicus) is reported as 14.3 µM and the IC50 (Mu-type opioid receptor) is reported as 3.5 nM.

`C[C@@H](O)[C@H](NC(=O)[C@@H]1CSSC[C@H](NC(=O)[C@H](N)Cc2ccc(O)cc2)C(=O)N[C@@H](Cc2ccc(O)cc2)C(=O)N[C@H](Cc2c[nH]c3ccccc23)C(=O)N[C@@H](CCCCN)C(=O)N[C@@H]([C@@H](C)O)C(=O)N1)C(=O)O` gave an IC50 [1] of 27.5 µM, an IC50 (Rattus norvegicus) of 18.5 µM and an IC50 (Mu-type opioid receptor) of 9100 nM.
